Published values gathered from unrelated publications.
Compare with care: the assays were run in different laboratories.
Cell line: HeLa

SMILES	assay	conditions	quantity	result
COc1cc(F)ccc1-c1cc(Nc2cc(CS(C)(=N)=O)ccn2)ncc1F (stereo not drawn)	cell growth or viability	24 h	GI50	0.045 µM
COc1cccc2c1C(=O)c1c(O)c3c(c(O)c1C2=O)C[C@@](O)(C(=O)CO)C[C@@H]3O[C@H]1C[C@H](N)[C@H](O)[C@H](C)O1	cell growth or viability, MTT	24 h	IC50	1.2 µM
COc1cc(OC)c(C(=O)/C=C/c2ccc(Br)cn2)c(OC)c1	colony formation	4 µM, 7 days	inhibition	~100%
CCOCCOCCOCCNC(=S)NCCCC[C@H](NS(C)(=O)=O)C(=O)N[C@@H](C)C(=O)N[C@@H](CCCNC(=N)N)C(N)=O	cell growth or viability, MTT	72 h	EC50	> 100 µM
COc1cc(C)c(-c2c(C)cc(OC)c3c(=O)cc(-c4ccc(N(C)C)cc4)oc23)c2oc(-c3ccc(N(C)C)cc3)cc(=O)c12	cell growth or viability, MTT	48 h	IC50	1.4 µM
CCCCCCCCCCCCNC(=S)NCCCC[C@H](NC(=O)OCc1ccccc1)C(=O)N[C@@H](C)C(=O)N[C@@H](CCCNC(=N)N)C(N)=O	cell growth or viability, MTT	72 h	EC50	41.4 to 53.1 µM
COc1cc(C)c(-c2c(C)cc(OC)c3c(=O)cc(-c4ccc(Br)cc4)oc23)c2oc(-c3ccc(Br)cc3)cc(=O)c12	cell growth or viability, MTT	48 h	IC50	35.8 µM
C[C@@H](NC(=O)[C@H](CCCCNC(=O)C(F)(F)F)NS(C)(=O)=O)C(=O)N[C@@H](CCCNC(=N)N)C(N)=O	cell growth or viability, MTT	72 h	EC50	52.1 to 75.8 µM
Cc1ccc(NC(=O)c2ccc(CN3CCN(C)CC3)cc2)cc1Nc1nccc(-c2cccnc2)n1	cell growth or viability, MTT	20 µM, 48 h	inhibition	21%
